How the values were obtained:
Type in all cases: cell-based
[1] = target: T1, 5-hydroxytryptamine receptor 1A (Rattus norvegicus) (UniProt P19327); experiment: Displacement of [3H]8-OH-DPAT from rat 5HT1A receptor expressed in CHO cells at 10 uM
T1 sequence (whole entry): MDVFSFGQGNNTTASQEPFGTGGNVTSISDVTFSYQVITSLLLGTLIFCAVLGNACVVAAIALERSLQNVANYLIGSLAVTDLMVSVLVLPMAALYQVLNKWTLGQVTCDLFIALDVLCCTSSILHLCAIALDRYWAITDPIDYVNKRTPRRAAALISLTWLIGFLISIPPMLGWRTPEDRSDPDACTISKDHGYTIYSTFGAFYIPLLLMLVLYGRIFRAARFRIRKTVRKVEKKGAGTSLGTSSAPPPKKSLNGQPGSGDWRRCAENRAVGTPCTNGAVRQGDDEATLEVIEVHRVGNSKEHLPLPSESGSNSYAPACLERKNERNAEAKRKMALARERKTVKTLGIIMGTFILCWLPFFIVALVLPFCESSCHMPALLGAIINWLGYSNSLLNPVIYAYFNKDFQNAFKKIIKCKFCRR
Summary of the method: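 Duplicate incubations ran 50 min at 30 °C in 50 mM Tris, 4 mM MgCl2, pH 7.4. Nonspecific binding was set with 10 µM WAY100635. Bound ligand was separated on GF/B filters, washed with cold Tris/EDTA buffer, and counted by liquid scintillation.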

D(1A) dopamine receptor = D(1A) dopamine receptor (Homo sapiens, UniProt P21728); experiment: Displacement of [3H]SCH-23390 from human dopamine D1 receptor expressed in HEK293 cells
Chain of D(1A) dopamine receptor (P21728 whole entry): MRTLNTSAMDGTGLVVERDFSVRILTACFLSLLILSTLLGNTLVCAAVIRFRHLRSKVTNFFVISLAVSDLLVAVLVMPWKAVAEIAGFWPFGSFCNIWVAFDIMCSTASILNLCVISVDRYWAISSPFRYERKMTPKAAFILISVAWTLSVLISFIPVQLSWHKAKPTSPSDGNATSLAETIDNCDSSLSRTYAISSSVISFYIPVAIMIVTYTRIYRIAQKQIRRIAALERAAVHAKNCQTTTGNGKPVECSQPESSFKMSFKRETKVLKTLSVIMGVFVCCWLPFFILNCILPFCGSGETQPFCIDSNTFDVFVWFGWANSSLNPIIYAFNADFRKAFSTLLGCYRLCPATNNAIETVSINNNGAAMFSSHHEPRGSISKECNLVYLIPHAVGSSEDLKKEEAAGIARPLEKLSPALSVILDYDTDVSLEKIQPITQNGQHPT

[2] = target: T2, 5-hydroxytryptamine receptor 1A (Rattus norvegicus, UniProt P19327); experiment: Displacement of [3H]8-OH-DPAT from rat 5HT1A receptor expressed in CHO cells
T2 sequence (P19327 whole entry): T1 sequence (whole entry)

D(2) dopamine receptor = D(2) dopamine receptor (Homo sapiens, UniProt P14416); experiment: Displacement of [3H]spiperone from human dopamine D2 receptor expressed in HEK293 cells
Chain of D(2) dopamine receptor (P14416 whole entry): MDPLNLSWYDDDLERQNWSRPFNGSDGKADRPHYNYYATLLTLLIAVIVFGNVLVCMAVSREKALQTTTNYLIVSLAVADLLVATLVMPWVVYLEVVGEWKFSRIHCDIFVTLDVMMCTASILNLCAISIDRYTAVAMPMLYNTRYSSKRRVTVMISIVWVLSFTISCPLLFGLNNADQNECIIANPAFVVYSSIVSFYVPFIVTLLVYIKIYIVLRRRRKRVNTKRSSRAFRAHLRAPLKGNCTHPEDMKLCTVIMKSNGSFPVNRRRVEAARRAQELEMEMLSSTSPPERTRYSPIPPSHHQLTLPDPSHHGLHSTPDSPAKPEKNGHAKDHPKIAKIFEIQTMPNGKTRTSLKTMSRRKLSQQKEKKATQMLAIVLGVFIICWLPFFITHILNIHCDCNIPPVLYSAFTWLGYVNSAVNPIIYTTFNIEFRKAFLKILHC

**Q.** How did the Activity [1] turn out when CCCCC(=O)Oc1cccc2c1-c1cc(OC)cc3c1[C@@H](C2)N(C)CC3 was run?
**A.** 100%

**Q.** And the Ki (D(1A) dopamine receptor)?
**A.** 0.116 µM

**Q.** What about the Ki [2] of the same compound?
**A.** 0.151 µM

**Q.** Which Activity [1] does the source give for COc1cc2c3c(c1)-c1c(ccc4sc(N)nc14)C[C@H]3N(C)CC2 here?
**A.** 48.1%

**Q.** Which Ki (D(1A) dopamine receptor) does the source give for CN1CCc2c3c(cc4nc(N)sc24)-c2c(ccc(O)c2O)C[C@H]31 here?
**A.** 2.52 µM

**Q.** And the Ki (D(2) dopamine receptor)?
**A.** 0.328 µM

**Q.** What does the source list for CN1CCc2cc(N)cc3c2[C@H]1Cc1cccc(N)c1-3?
**A.** Activity [1]: 48.1%; Ki (D(1A) dopamine receptor): 2.92 µM; Ki [2]: 2.3 µM

**Q.** Which Activity [1] does the source give for COc1cc2c3c(c1)-c1c(N)cccc1C[C@H]3N(C)CC2 here?
**A.** 94%

**Q.** And the Ki (D(1A) dopamine receptor)?
**A.** 0.078 µM

**Q.** And the Ki [2]?
**A.** 0.64 µM

**Q.** With NCCc1c[nH]c2ccc(O)cc12 as the compound, how does the Activity [1] read?
**A.** 100%

Reference: ChEMBL document CHEMBL1155028, “Synthesis and pharmacological investigation of novel 2-aminothiazole-privileged aporphines” (Bioorg Med Chem, 2008)
